Tests used:
Salmonella typhimurium [1] = assay: Genotoxicity in Salmonella typhimurium TA98 assessed as increase in number of revertants at 0.625 mg/ml in presence of aroclor-1254-induced Sprague-Dawley rat liver microsomal S9 fraction by Ames-MPF assay relative to baseline; type: toxicity; details: salmonella enterica subsp. enterica serovar typhimurium, microsomes
How it was run: (§1)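 AmesMPF 98/100 fluctuation format with S. typhimurium TA98 (frameshift) and TA100 (base-pair substitution), run with and without S9. Compounds were made up in DMSO at 0.156–5 mg/mL, six levels; solvent control was 4% DMSO. With S9, positive controls were 2-aminoanthracene at 1 µg/mL (TA98) and 2.5 µg/mL (TA100). Wells turned yellow by pH drop were scored positive. Fold over baseline is mean positive wells divided by (zero-dose mean + 1 SD). Student's t-test, p<0.05.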

Salmonella typhimurium [2] = assay: Genotoxicity in Salmonella typhimurium TA98 assessed as increase in number of revertants at 1.25 mg/ml in absence of aroclor-1254-induced Sprague-Dawley rat liver microsomal S9 fraction by Ames-MPF assay relative to baseline; type: toxicity; details: salmonella enterica subsp. enterica serovar typhimurium, microsomes; how it was run: as §1
Salmonella typhimurium [3] = assay: Genotoxicity in Salmonella typhimurium TA98 assessed as increase in number of revertants at 1.25 mg/ml in presence of aroclor-1254-induced Sprague-Dawley rat liver microsomal S9 fraction by Ames-MPF assay relative to baseline; type: toxicity; details: salmonella enterica subsp. enterica serovar typhimurium, microsomes; how it was run: as §1
Salmonella typhimurium [4] = assay: Genotoxicity in Salmonella typhimurium TA100 assessed as increase in number of revertants at 5 mg/ml in absence of aroclor-1254-induced Sprague-Dawley rat liver microsomal S9 fraction by Ames-MPF assay relative to baseline; type: toxicity; details: salmonella enterica subsp. enterica serovar typhimurium, microsomes; how it was run: as §1
Salmonella typhimurium [5] = assay: Genotoxicity in Salmonella typhimurium TA100 assessed as increase in number of revertants at 2.5 mg/ml in absence of aroclor-1254-induced Sprague-Dawley rat liver microsomal S9 fraction by Ames-MPF assay relative to baseline; type: toxicity; details: salmonella enterica subsp. enterica serovar typhimurium, microsomes; how it was run: as §1
Salmonella typhimurium [6] = assay: Genotoxicity in Salmonella typhimurium TA100 assessed as increase in number of revertants at 1.25 mg/ml in presence of aroclor-1254-induced Sprague-Dawley rat liver microsomal S9 fraction by Ames-MPF assay relative to baseline; type: toxicity; details: salmonella enterica subsp. enterica serovar typhimurium, microsomes; how it was run: as §1
Salmonella typhimurium [7] = assay: Genotoxicity in Salmonella typhimurium TA98 assessed as increase in number of revertants at 0.156 mg/ml in absence of aroclor-1254-induced Sprague-Dawley rat liver microsomal S9 fraction by Ames-MPF assay relative to baseline; type: toxicity; details: salmonella enterica subsp. enterica serovar typhimurium, microsomes; how it was run: as §1
Salmonella typhimurium [8] = assay: Genotoxicity in Salmonella typhimurium TA98 assessed as increase in number of revertants at 0.625 mg/ml in absence of aroclor-1254-induced Sprague-Dawley rat liver microsomal S9 fraction by Ames-MPF assay relative to baseline; type: toxicity; details: salmonella enterica subsp. enterica serovar typhimurium, microsomes; how it was run: as §1
[9] = target: T1, Amine oxidase [flavin-containing] B (Homo sapiens, UniProt P27338); assay: Inhibition of recombinant human MAO-B expressed in baculovirus infected BTI insect cells using tyramine as substrate pretreated for 30 mins followed by substrate addition incubated for 30 mins measured at 5 mins interval by horse-radish peroxidase/amplex red-based fluorometric method; type: cell-based
T1 sequence (P27338 whole entry): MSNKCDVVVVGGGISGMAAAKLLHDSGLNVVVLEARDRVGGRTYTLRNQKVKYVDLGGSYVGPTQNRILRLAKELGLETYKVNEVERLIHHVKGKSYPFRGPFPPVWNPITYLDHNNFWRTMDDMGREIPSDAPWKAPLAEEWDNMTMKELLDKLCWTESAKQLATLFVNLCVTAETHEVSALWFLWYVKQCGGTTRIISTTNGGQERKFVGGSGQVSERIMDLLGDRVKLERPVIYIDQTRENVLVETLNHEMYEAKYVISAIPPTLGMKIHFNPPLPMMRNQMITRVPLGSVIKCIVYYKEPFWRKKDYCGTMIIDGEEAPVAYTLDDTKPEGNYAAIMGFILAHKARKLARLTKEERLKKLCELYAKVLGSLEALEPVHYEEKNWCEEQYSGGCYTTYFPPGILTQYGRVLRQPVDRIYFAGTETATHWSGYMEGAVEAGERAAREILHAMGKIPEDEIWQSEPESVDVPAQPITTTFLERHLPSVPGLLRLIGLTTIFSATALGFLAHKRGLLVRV

Salmonella typhimurium [10] = assay: Genotoxicity in Salmonella typhimurium TA100 assessed as increase in number of revertants at 0.625 mg/ml in presence of aroclor-1254-induced Sprague-Dawley rat liver microsomal S9 fraction by Ames-MPF assay relative to baseline; type: toxicity; details: salmonella enterica subsp. enterica serovar typhimurium, microsomes; how it was run: as §1
Salmonella typhimurium [11] = assay: Genotoxicity in Salmonella typhimurium TA98 assessed as increase in number of revertants at 0.156 mg/ml in presence of aroclor-1254-induced Sprague-Dawley rat liver microsomal S9 fraction by Ames-MPF assay relative to baseline; type: toxicity; details: salmonella enterica subsp. enterica serovar typhimurium, microsomes; how it was run: as §1
Salmonella typhimurium [12] = assay: Genotoxicity in Salmonella typhimurium TA100 assessed as increase in number of revertants at 0.3125 mg/ml in absence of aroclor-1254-induced Sprague-Dawley rat liver microsomal S9 fraction by Ames-MPF assay relative to baseline; type: toxicity; details: salmonella enterica subsp. enterica serovar typhimurium, microsomes; how it was run: as §1
Salmonella typhimurium [13] = assay: Genotoxicity in Salmonella typhimurium TA98 assessed as increase in number of revertants at 5 mg/ml in presence of aroclor-1254-induced Sprague-Dawley rat liver microsomal S9 fraction by Ames-MPF assay relative to baseline; type: toxicity; details: salmonella enterica subsp. enterica serovar typhimurium, microsomes; how it was run: as §1
[14] = target: T1, Amine oxidase [flavin-containing] B; assay: Non-competitive inhibition of recombinant human MAO-B expressed in baculovirus infected BTI insect cells using varying levels of tyramine as substrate pretreated for 30 mins followed by substrate addition measured for 30 mins by Line-weaver burk plot method
How it was run: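 hMAO-B preincubated 30 min at 37°C with inhibitor at five concentrations. Working solution with tyramine at 20, 10, 5, 2.5, 1.25 and 0.625 µM then added, and fluorescence (Ex/Em 535/587 nm) followed for 30 min alongside an inhibitor-free run; quadruplicate. Inhibition type from Lineweaver-Burk plots; Ki from x-intercept of Vmax replotted against inhibitor concentration.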

C#CCn1c(-c2ccc(C(=O)N/N=C/c3ccc(F)cc3)cc2)nc2ccccc21
fold change (FC) (Salmonella typhimurium [1]): 2.01 | fold change (FC) (Salmonella typhimurium [2]): 0.28 | fold change (FC) (Salmonella typhimurium [3]): 2.13 | fold change (FC) (Salmonella typhimurium [4]): 1.63 | fold change (FC) (Salmonella typhimurium [5]): 1.78 | fold change (FC) (Salmonella typhimurium [6]): 1.46 | fold change (FC) (Salmonella typhimurium [7]): 0.68 | fold change (FC) (Salmonella typhimurium [8]): 0.23 | IC50 [9]: 136 nM | fold change (FC) (Salmonella typhimurium [10]): 1.15 | fold change (FC) (Salmonella typhimurium [11]): 1.3 | fold change (FC) (Salmonella typhimurium [12]): 0.79 | fold change (FC) (Salmonella typhimurium [13]): 3.07

C#CCn1c(-c2ccc(C(=O)N/N=C/c3cccnc3)cc2)nc2ccccc21
Ki [14]: 150 to 151 nM | fold change (FC) (Salmonella typhimurium [1]): 0.35 | fold change (FC) (Salmonella typhimurium [2]): 0.68 | fold change (FC) (Salmonella typhimurium [3]): 0.52 | fold change (FC) (Salmonella typhimurium [4]): 0.89 | fold change (FC) (Salmonella typhimurium [5]): 0.74 | fold change (FC) (Salmonella typhimurium [6]): 0.33 | fold change (FC) (Salmonella typhimurium [7]): 1.03 | fold change (FC) (Salmonella typhimurium [8]): 0.51 | IC50 [9]: 75 nM | fold change (FC) (Salmonella typhimurium [10]): 0.27 | fold change (FC) (Salmonella typhimurium [11]): 0.35 | fold change (FC) (Salmonella typhimurium [12]): 0.99 | fold change (FC) (Salmonella typhimurium [13]): 0

— ChEMBL document CHEMBL4038273, “MAO enzymes inhibitory activity of new benzimidazole derivatives including hydrazone and propargyl side chains” (Eur J Med Chem, 2017)
